Data: ChEMBL document CHEMBL3244123, “Isoquinolines. 5. Synthesis and antiarrhythmic activity of benzylisoquinoline derivatives” (J Med Chem, 1977)
Activity calls are given as the source filed them. No cut-off for these calls is given here.

How the values were obtained:
Mus musculus [1] = experiment: Toxicity in Swiss albino mouse assessed as convulsions at 100 mg/kg, sc measured up to 20 mins; assay type: organism-based; parameters: dose 100 mg/kg, route subcutaneous; details: in vivo
Procedure, shortened: (§1)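 Female Swiss albino mice, ten per dose, were given drug in 0.9% saline sc and watched for 20 min before chloroform challenge. Ataxia, convulsions, loss of righting reflex and death were each reported as number of animals affected of ten.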

Mus musculus [2] = experiment: Toxicity in Swiss albino mouse assessed as convulsions at 200 mg/kg, sc measured up to 20 mins; assay type: organism-based; parameters: dose 200 mg/kg, route subcutaneous; details: in vivo; procedure, shortened: as §1
Mus musculus [3] = experiment: Toxicity in Swiss albino mouse assessed as mortality at 100 mg/kg, sc measured up to 20 mins; assay type: organism-based; parameters: dose 100 mg/kg, route subcutaneous; details: in vivo; procedure, shortened: as §1
Mus musculus [4] = experiment: Toxicity in Swiss albino mouse assessed as mortality at 200 mg/kg, sc measured up to 20 mins; assay type: organism-based; parameters: dose 200 mg/kg, route subcutaneous; details: in vivo; procedure, shortened: as §1
Mus musculus [5] = experiment: Antiarrhythmic activity in Swiss albino mouse assessed as protection against chloroform-induced ventricular fibrillation at 100 mg/kg, sc administered 20 mins prior to challenge; assay type: functional, organism-based; parameters: dose 100 mg/kg; details: Heart
Procedure, shortened: (§2)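 Female Swiss albino mice, groups of ten, received drug in 0.9% saline sc at 100 mg/kg; dose raised to 200 mg/kg when neither protection nor toxicity appeared. After 20 min, mice were exposed to chloroform vapour. Absence of ventricular fibrillation counted as protection, reported as number protected of ten.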

Mus musculus [6] = experiment: Toxicity in Swiss albino mouse assessed as loss of righting reflex at 200 mg/kg, sc measured up to 20 mins; assay type: organism-based; parameters: dose 200 mg/kg, route subcutaneous; details: in vivo; procedure, shortened: as §1
Mus musculus [7] = experiment: Toxicity in Swiss albino mouse assessed as ataxia at 200 mg/kg, sc measured up to 20 mins; assay type: organism-based; parameters: dose 200 mg/kg, route subcutaneous; details: in vivo; procedure, shortened: as §1
Mus musculus [8] = experiment: Toxicity in Swiss albino mouse assessed as loss of righting reflex at 100 mg/kg, sc measured up to 20 mins; assay type: organism-based; parameters: dose 100 mg/kg, route subcutaneous; details: in vivo; procedure, shortened: as §1
Mus musculus [9] = experiment: Toxicity in Swiss albino mouse assessed as ataxia at 100 mg/kg, sc measured up to 20 mins; assay type: organism-based; parameters: dose 100 mg/kg, route subcutaneous; details: in vivo; procedure, shortened: as §1
Canis familiaris [10] = experiment: Antiarrhythmic activity in beagle dog myocardial infarction model assessed as mean arterial blood pressure at 0.5 mg/kg/min, iv administered as infusion (reference value: 80 to 115 mmHg)
Canis familiaris [11] = experiment: Antiarrhythmic activity in beagle dog myocardial infarction model assessed as ventricular rate at 0.5 mg/kg/min, iv administered as infusion (reference value: 126 to 221 bpm); assay type: functional, Canis lupus familiaris, Heart
Procedure, shortened: (§3)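 Drug infused iv via a fore limb vein at 0.5 mg/kg/min (as base, in 0.9% saline, pH 6–7) until clearing (ventricular ectopic activity ≤5% for a consecutive 5 min); EKG and vital signs monitored during and after infusion.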

Canis familiaris [12] = experiment: Antiarrhythmic activity in beagle dog myocardial infarction model assessed as concentration required for reduction in ventricular ectopic activity to 5% or less for a consecutive 5 min compound administered iv as infusion; assay type: functional, Canis lupus familiaris, Heart; procedure, shortened: as §3
Canis familiaris [13] = experiment: Toxicity in beagle dog myocardial infarction model assessed as head tremors compound administered iv as infusion; assay type: organism-based, Canis lupus familiaris; details: in vivo; procedure, shortened: as §3
Canis familiaris [14] = experiment: Antiarrhythmic activity in beagle dog myocardial infarction model assessed as ventricular ectopic beats at 0.5 mg/kg/min, iv administered as infusion (reference value: 84 to 98 %); assay type: functional, Canis lupus familiaris, Heart; procedure, shortened: as §3
Canis familiaris [15] = experiment: Toxicity in beagle dog myocardial infarction model assessed as convulsions compound administered iv as infusion; assay type: organism-based, Canis lupus familiaris; details: in vivo; procedure, shortened: as §3
Mus musculus [16] = experiment: Antiarrhythmic activity in Swiss albino mouse assessed as protection against chloroform-induced ventricular fibrillation at 47 mg/kg, sc administered 20 mins prior to challenge; assay type: functional, organism-based; parameters: dose 47 mg/kg; details: Heart
Procedure, shortened: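 Female Swiss albino mice, ten per dose, received drug in 0.9% saline sc at one of three log-spaced doses. After 20 min, mice were exposed to chloroform vapour. Mice without ventricular fibrillation were scored protected, reported as number protected of ten.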

Mus musculus [17] = experiment: Toxicity in Swiss albino mouse assessed as ataxia at 47 mg/kg, sc measured up to 20 mins; assay type: organism-based; parameters: dose 47 mg/kg, route subcutaneous; details: in vivo; procedure, shortened: as §1
Mus musculus [18] = experiment: Toxicity in Swiss albino mouse assessed as loss of righting reflex at 47 mg/kg, sc measured up to 20 mins; assay type: organism-based; parameters: dose 47 mg/kg, route subcutaneous; details: in vivo; procedure, shortened: as §1
Mus musculus [19] = experiment: Antiarrhythmic activity in sc dosed Swiss albino mouse assessed as protection against chloroform-induced ventricular fibrillation compound administered 20 mins prior to challenge; assay type: functional; details: Heart
Procedure, shortened: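 Female Swiss albino mice, ten per dose, given drug sc in 0.9% saline; screen at 100 mg/kg (raised to 200 mg/kg if neither protection nor toxicity), observed 20 min for toxicity, then exposed to chloroform vapour; absence of ventricular fibrillation counted as protection. Full tests used three log-spaced doses; ED50 with 95% Fieller limits by Berkson minimum logit χ² analysis.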

Mus musculus [20] = experiment: Toxicity in Swiss albino mouse assessed as convulsions at 138 mg/kg, sc measured up to 20 mins; assay type: organism-based; parameters: dose 138 mg/kg, route subcutaneous; details: in vivo; procedure, shortened: as §1
Mus musculus [21] = experiment: Toxicity in Swiss albino mouse assessed as ataxia at 138 mg/kg, sc measured up to 20 mins; assay type: organism-based; parameters: dose 138 mg/kg, route subcutaneous; details: in vivo; procedure, shortened: as §1
Mus musculus [22] = experiment: Toxicity in Swiss albino mouse assessed as mortality at 138 mg/kg, sc measured up to 20 mins; assay type: organism-based; parameters: dose 138 mg/kg, route subcutaneous; details: in vivo; procedure, shortened: as §1
Mus musculus [23] = experiment: Toxicity in Swiss albino mouse assessed as loss of righting reflex at 138 mg/kg, sc measured up to 20 mins; assay type: organism-based; parameters: dose 138 mg/kg, route subcutaneous; details: in vivo; procedure, shortened: as §1
Mus musculus [24] = experiment: Antiarrhythmic activity in Swiss albino mouse assessed as protection against chloroform-induced ventricular fibrillation at 200 mg/kg, sc administered 20 mins prior to challenge; assay type: functional, organism-based; parameters: dose 200 mg/kg; details: Heart; procedure, shortened: as §2

Row | SMILES | Activity (Mus musculus [1]) | Activity (Mus musculus [3]) | Activity (Mus musculus [8]) | Activity (Mus musculus [9]) | also measured
1 | CCN(CC)CC(=O)Nc1cc(OC)c(OC)cc1C.Cl | Non-toxic | Non-toxic | Non-toxic | Non-toxic | Activity (Mus musculus [2]): Non-toxic; Activity (Mus musculus [4]): Non-toxic; Activity (Mus musculus [5]): inactive; Activity (Mus musculus [6]): Non-toxic; Activity (Mus musculus [7]): Non-toxic
2 | COc1ccc(Cc2nccc3ccccc23)c(NC(=O)CN)c1OC | Non-toxic | Non-toxic | Non-toxic | Non-toxic | –
3 | CCN(CC)CC(=O)Nc1c(Cc2nccc3ccccc23)ccc(OC)c1OC | Non-toxic | Non-toxic | Non-toxic | Non-toxic | Activity (Canis familiaris [10]): 90%; Activity (Canis familiaris [11]): 135%; Activity (Canis familiaris [12]): 46.5 mg/kg; Activity (Canis familiaris [13]): 6.25 mg/kg; Activity (Canis familiaris [14]): 0%; Activity (Canis familiaris [15]): 15.75 mg/kg
4 | COc1ccc(CC2c3cc(OC)c(OC)cc3CCN2C)cc1OC (racemic) [LAUDANOSINE] | Toxic | Toxic | Non-toxic | Toxic | Activity (Mus musculus [16]): inactive; Activity (Mus musculus [17]): Non-toxic; Activity (Mus musculus [18]): Non-toxic; Activity (Mus musculus [5]): inactive
5 | CCN(CC)CC(=O)Nc1c(CC2c3ccccc3CCN2C)ccc(OC)c1OC.Cl (centres undefined) | – | – | – | – | ED50 (Mus musculus [19]): 147 mg/kg; Activity (Mus musculus [20]): Non-toxic; Activity (Mus musculus [21]): Non-toxic; Activity (Mus musculus [22]): Non-toxic; Activity (Mus musculus [23]): Non-toxic
6 | COc1ccc(Cc2nccc3cc(OC)c(OC)cc23)cc1OC [PAPAVERINE] | Non-toxic | Non-toxic | Non-toxic | – | –
7 | CCNCC(=O)Nc1c(Cc2nccc3ccccc23)ccc(OC)c1OC | Non-toxic | Non-toxic | Non-toxic | Non-toxic | Activity (Canis familiaris [10]): 85%; Activity (Canis familiaris [12]): 10 mg/kg; Activity (Canis familiaris [14]): 0%
8 | CCN(CC)CC(=O)Nc1c(C)cccc1C [LIDOCAINE] | Toxic | Non-toxic | Toxic | Toxic | Activity (Mus musculus [5]): Active
9 | CCN(CC)CC(=O)Nc1cc(OC)c(OC)cc1Cc1nccc2cc(OC)c(OC)cc12 | Non-toxic | Non-toxic | Non-toxic | Non-toxic | –
10 | COc1ccc(Cc2nccc3ccccc23)c(NC(=O)C(C)N)c1OC (centres undefined) | Non-toxic | Non-toxic | Non-toxic | Non-toxic | –
11 | CCN(CC)CC(=O)Nc1cc(OC)ccc1C.Cl | – | – | – | – | Activity (Mus musculus [2]): Non-toxic; Activity (Mus musculus [4]): Non-toxic; Activity (Mus musculus [6]): Non-toxic; Activity (Mus musculus [7]): Non-toxic
12 | CCNCC(=O)Nc1cc(OC)c(OC)cc1Cc1nccc2cc(OC)c(OC)cc12 | Non-toxic | Non-toxic | Non-toxic | – | –
13 | CCN(CC)CC(=O)Nc1cc(OC)ccc1Cc1nccc2ccccc12 | Non-toxic | Non-toxic | Non-toxic | Non-toxic | Activity (Mus musculus [2]): Non-toxic; Activity (Mus musculus [4]): Non-toxic; Activity (Mus musculus [5]): inactive; Activity (Mus musculus [6]): Non-toxic; Activity (Mus musculus [7]): Non-toxic; Activity (Mus musculus [24]): inactive
14 | CCN(CC)CC(=O)Nc1cc(OC)c(OC)cc1Cc1nccc2ccccc12 | Non-toxic | Non-toxic | Non-toxic | – | –
